The structures appear in SMILES notation.

As usually defined, the Ki is the dissociation constant of the complex between target and ligand, obtained from inhibition or displacement. One may read the Kd as the equilibrium constant for the complex coming apart. The low end stands for higher affinity, the high end for lower affinity.

The target in series [1] is T1, Beta-galactoside alpha-2,6-sialyltransferase 1 (Rattus norvegicus, UniProt P13721).
T1 sequence (P13721 whole entry): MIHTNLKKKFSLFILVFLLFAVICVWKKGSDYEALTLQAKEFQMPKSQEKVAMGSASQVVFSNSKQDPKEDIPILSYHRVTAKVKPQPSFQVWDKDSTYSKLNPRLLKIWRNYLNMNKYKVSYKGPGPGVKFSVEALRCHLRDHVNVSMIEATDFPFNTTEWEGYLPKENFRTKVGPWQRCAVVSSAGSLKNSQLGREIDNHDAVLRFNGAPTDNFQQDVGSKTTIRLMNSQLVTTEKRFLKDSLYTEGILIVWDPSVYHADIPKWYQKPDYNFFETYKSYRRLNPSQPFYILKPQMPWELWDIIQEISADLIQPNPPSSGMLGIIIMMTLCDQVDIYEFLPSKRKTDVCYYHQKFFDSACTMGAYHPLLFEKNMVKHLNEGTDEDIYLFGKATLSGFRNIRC
Briefly: Inhibition of rat liver ST6Gal-1 using […] measured up to 20 mins by HPLC analysis.

For series [2], the target named is T1, Beta-galactoside alpha-2,6-sialyltransferase 1. Briefly: Inhibition of rat liver ST6Gal-1 by HPLC-based assay.
Series [3] concerns the target T2, Beta-galactoside alpha-2,6-sialyltransferase 1 (Homo sapiens, UniProt P15907).
T2 sequence (P15907 whole entry): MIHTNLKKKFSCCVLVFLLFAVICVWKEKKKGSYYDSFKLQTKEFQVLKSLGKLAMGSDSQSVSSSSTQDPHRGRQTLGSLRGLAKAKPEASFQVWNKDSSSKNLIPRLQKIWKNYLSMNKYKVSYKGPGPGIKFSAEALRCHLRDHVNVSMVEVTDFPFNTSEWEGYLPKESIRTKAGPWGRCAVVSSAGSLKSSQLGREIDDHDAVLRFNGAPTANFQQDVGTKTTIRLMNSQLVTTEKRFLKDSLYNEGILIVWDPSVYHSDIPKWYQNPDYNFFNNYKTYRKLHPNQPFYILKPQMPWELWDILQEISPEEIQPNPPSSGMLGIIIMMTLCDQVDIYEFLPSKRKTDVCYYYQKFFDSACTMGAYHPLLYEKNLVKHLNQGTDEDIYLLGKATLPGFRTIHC
Briefly: Displacement of fluorescent probe from human ST6Gal-1 by fluorescence polarization assay. On the technique in general: In fluorescence polarisation assays a small probe gives low polarisation when free and higher when bound to something large.

Series [4] relates to MIA PaCa-2. Briefly: Cytotoxicity against human MIA PaCa-2 cells assessed as reduction in cell viability at 200 uM after 24 to 48 hrs by MTS assay. It counts as cell-based. To be noted: mia paca-2, 200 µM, time 24-48 hrs.
In series [5] the target is T2, Beta-galactoside alpha-2,6-sialyltransferase 1. Briefly: Inhibition of recombinant human N-terminal 6His-tagged ST6Gal-1 (Glu44 to Cys406 residues). The gist of the method: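 Recombinant human ST6Gal I activity was measured in a luminescence microplate assay, and inhibition was expressed as Ki.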

Take `Nc1ccn([C@@H]2O[C@H](COP(=O)(O)O[C@@H](c3cccc(Oc4ccccc4)c3)P(=O)(O)O)[C@@H](O)[C@H]2O)c(=O)n1`: the affinity in series [1] corresponds to a Ki of 0.07 µM.
In the case of `CC(=O)N[C@H]1[C@@H](Oc2ccccc2)OC([C@@H](OP(=O)(O)OC[C@H]2O[C@@H](n3ccc(N)nc3=O)[C@H](O)[C@@H]2O)P(=O)(O)O)=C[C@@H]1O`, in series [2], the Ki worked out at 0.029 µM.
In turn, `Nc1ccn([C@@H]2O[C@H](COP(=O)(O)O[C@@H](c3cccc(NC(=O)c4ccc(C(=O)O)c(-c5c6ccc(=O)cc-6oc6cc(O)ccc56)c4)c3)P(=O)(O)O)[C@@H](O)[C@H]2O)c(=O)n1` returned a Kd in series [3] of 0.022 µM.
`Nc1ccn([C@@H]2O[C@H](COP(=O)(O)O[C@H](c3cccc(NC(=O)c4ccc(C(=O)O)c(-c5c6ccc(=O)cc-6oc6cc(O)ccc56)c4)c3)P(=O)(O)O)[C@@H](O)[C@H]2O)c(=O)n1` gave a Kd in series [3] of 0.009 µM.
Regarding `O=C(NC[C@H]1O[C@@H](n2ccc(=O)[nH]c2=O)[C@H](O)[C@@H]1O)OC(c1cccc(Oc2ccccc2)c1)P(=O)([O-])[O-].[Na+].[Na+]` (stereo in doubt; 28a-(s)), in series [4], the Activity result is recorded as “Non-Toxic”.
On to `O=C(NC[C@H]1O[C@@H](n2ccc(=O)[nH]c2=O)[C@H](O)[C@@H]1O)OC(c1ccc(F)c(Oc2ccccc2)c1)P(=O)([O-])[O-].[Na+].[Na+]` (stereo in doubt; 28b-(s)), for which, in series [4], the Activity entry was “Non-Toxic”.
Regarding `O=C(NC[C@H]1O[C@@H](n2ccc(=O)[nH]c2=O)[C@H](O)[C@@H]1O)OC(c1ccc(F)cc1)P(=O)(O)O` (stereo in doubt; 28c-(l)), the Ki in series [5] turned out to be 1.1 µM.
Take `O=C(NC[C@H]1O[C@@H](n2ccc(=O)[nH]c2=O)[C@H](O)[C@@H]1O)OC(c1ccc(F)cc1)P(=O)([O-])[O-].[Na+].[Na+]` (stereo in doubt; 28c-(s)): the Activity result in series [4] was “Non-Toxic”. Also, in series [5], the Ki was 306 µM.
For `O=C(NC[C@H]1O[C@@H](n2ccc(=O)[nH]c2=O)[C@H](O)[C@@H]1O)OC(c1cccc(F)c1)P(=O)([O-])[O-].[Na+].[Na+]` (stereo in doubt; 28d-(s)) the same measures were “Non-Toxic” and 19.2 µM.
Consider `CCCOc1cccc(C(OC(=O)NC[C@H]2O[C@@H](n3ccc(=O)[nH]c3=O)[C@H](O)[C@@H]2O)P(=O)(O)O)c1` (stereo in doubt; 28e-(l)), for which the Ki in series [5] was found to be 20.3 µM.
For `CCCOc1cccc(C(OC(=O)NC[C@H]2O[C@@H](n3ccc(=O)[nH]c3=O)[C@H](O)[C@@H]2O)P(=O)([O-])[O-])c1.[Na+].[Na+]` (stereo in doubt; 28e-(s)), in series [4], the Activity result is “Non-Toxic”.
The same measure, in the same setting: with `COc1cccc(C(OC(=O)NC[C@H]2O[C@@H](n3ccc(=O)[nH]c3=O)[C@H](O)[C@@H]2O)P(=O)([O-])[O-])c1.[Na+].[Na+]` (stereo in doubt; 28f-(s)) the entry was “Non-Toxic”; with `COc1ccc(C(OC(=O)NC[C@H]2O[C@@H](n3ccc(=O)[nH]c3=O)[C@H](O)[C@@H]2O)P(=O)([O-])[O-])cc1.[Na+].[Na+]` (stereo in doubt; 28g-(s)), “Non-Toxic”.
The same measure, in the same setting: the same measure for `COc1ccc(C(OC(=O)NC[C@H]2O[C@@H](n3ccc(=O)[nH]c3=O)[C@H](O)[C@@H]2O)P(=O)([O-])[O-])cc1OC1CCCC1.[Na+].[Na+]` (stereo in doubt; 28h-(s)): “Non-Toxic”.
In the case of `O=C(NC[C@H]1O[C@@H](n2ccc(=O)[nH]c2=O)[C@H](O)[C@@H]1O)OC(c1ccc(OC2CCCC2)cc1)P(=O)(O)O` (stereo in doubt; 28i-(l)), the Ki in series [5] was determined as 11.5 µM.
In the case of `O=C(NC[C@H]1O[C@@H](n2ccc(=O)[nH]c2=O)[C@H](O)[C@@H]1O)OC(c1ccc(OC2CCCC2)cc1)P(=O)([O-])[O-].[Na+].[Na+]` (stereo in doubt; 28i-(s)), in series [4], the Activity result is on record as “Non-Toxic”. Also, the Ki in series [5] stood at 55.5 µM.
As to `O=C(NC[C@H]1O[C@@H](n2ccc(=O)[nH]c2=O)[C@H](O)[C@@H]1O)OC(c1ccccc1)P(=O)([O-])[O-].[Na+].[Na+]` (stereo in doubt; 28j-(s)), in series [4], the Activity result is “Non-Toxic”.
As to `O=C(NC[C@H]1O[C@@H](n2ccc(=O)[nH]c2=O)[C@H](O)[C@@H]1O)OC(c1cc2ccccc2s1)P(=O)([O-])[O-].[Na+].[Na+]` (stereo in doubt; 28k-(s)), the Activity entry in series [4] was “Non-Toxic”. In series [5], the Ki was found to be 8.5 µM.
Regarding `O=C(NC[C@H]1O[C@@H](n2ccc(=O)[nH]c2=O)[C@H](O)[C@@H]1O)OC(c1csc2ccccc12)P(=O)([O-])[O-].[Na+].[Na+]` (stereo in doubt; 28l-(s)), in series [4], the Activity entry was “Non-Toxic”.
On the same count and under the same terms, with `Nc1ccn([C@@H]2O[C@H](CNC(=O)OC(c3cccc(Oc4ccccc4)c3)P(=O)([O-])[O-])[C@@H](O)[C@H]2O)c(=O)n1.[Na+].[Na+]` (stereo in doubt; 30-(s)) the entry was “Non-Toxic”.
